In ChEMBL document CHEMBL1144352, “Effects of flavonoids on cell proliferation and caspase activation in a human colonic cell line HT29: an SAR study” (2005):

Columns and labels:
Format in all cases: functional
HT-29 [1] = assay: Antiproliferative effect against human colonic cell line (HT-29) after 6 hr at a concentration of 50 uM
Outline: (§1)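 HT-29 cells plated at 15 000/well in DMEM with 5% fetal calf serum for 24 h, then medium replaced with fresh medium containing compound at 50 µM plus 200 µM sodium ascorbate. After incubation, neutral red (50 µg/mL) uptake for 2 h, formaldehyde/CaCl2 fixation, ethanol:acetic acid extraction, OD 550 nm. Result as % of control cells, mean ± SD, n > 18 wells, ≥4 experiments.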

HT-29 [2] = assay: Antiproliferative effect against human colonic cell line (HT-29) after 24 hr at a concentration of 50 uM; outline: as §1
HT-29 [3] = assay: Caspase 3/7 activity is expressed as ratio of caspase activation in treated human colonic cell line (HT-29) to that of untreated control cells after 5 hr
Outline: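 Caspase 3/7 measured with ApopOne kit. HT-29 cells were seeded at 15 000/well and exposed to test molecule for 5 h. Reagent containing caspase substrate and lysis buffer was then added, followed by 45 min at 37 °C. Fluorescence read at excitation 485 nm and emission 538 nm. Reported as ratio of treated to untreated control, mean of duplicate wells on one plate.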

Compound: C=CC(C)(C)c1cc(C(=O)/C=C/c2ccccc2)c(O)cc1O
- Activity (HT-29 [1]): 35.4
- Activity (HT-29 [2]): 15.6
- Caspase induction (HT-29 [3]): 7.3

Compound: O=C(/C=C/c1ccc(O)cc1)c1c(O)cc(O)cc1O [4,2',4',6'-TETRAHYDROXYCHALCONE]
- Activity (HT-29 [1]): 102
- Activity (HT-29 [2]): 94.1

Compound: O=c1c(O)c(-c2ccc(O)c(O)c2)oc2cc(O)cc(O)c12 [QUERCETIN]
- Activity (HT-29 [1]): 61.4
- Activity (HT-29 [2]): 51.3
- Caspase induction (HT-29 [3]): 1

Compound: CC(C)=CCc1c(O)cc2oc(-c3ccccc3)cc(=O)c2c1O
- Activity (HT-29 [1]): 87.9
- Activity (HT-29 [2]): 87.9

Compound: O=c1cc(-c2ccccc2)oc2cc(O)cc(O)c12 [CHRYSIN]
- Activity (HT-29 [1]): 86.6
- Activity (HT-29 [2]): 62.8
- Caspase induction (HT-29 [3]): 0.8

Compound: CC(C)=CCOc1cc(O)cc2oc(-c3ccccc3)cc(=O)c12
- Activity (HT-29 [1]): 17
- Activity (HT-29 [2]): 19.4
- Caspase induction (HT-29 [3]): 1.4

Compound: CC(C)=CCC/C(C)=C/COc1cc(O)c2c(=O)cc(-c3ccccc3)oc2c1
- Activity (HT-29 [1]): 90.4
- Activity (HT-29 [2]): 84.3
- Caspase induction (HT-29 [3]): 1.2

Compound: C=CC(C)(C)c1c(O)cc(O)c2c(=O)c(OC)c(-c3ccc(OC)c(OC)c3)oc12
- Activity (HT-29 [1]): 8.5
- Activity (HT-29 [2]): 4.7
- Caspase induction (HT-29 [3]): 5.2

Compound: CC(C)=CCc1c(O)c(O)c2oc(-c3ccccc3)cc(=O)c2c1O
- Activity (HT-29 [1]): 67.4
- Activity (HT-29 [2]): 71.7
- Caspase induction (HT-29 [3]): 1.6

Compound: COc1ccc(C(=O)/C=C(\O)c2ccc(O)cc2O)cc1
- Activity (HT-29 [1]): 96.2
- Activity (HT-29 [2]): 96.6

Compound: CC(C)=CCc1c(O)cc(O)c2c(=O)c(O)c(-c3ccc(O)c(O)c3)oc12
- Activity (HT-29 [1]): 68
- Activity (HT-29 [2]): 67
- Caspase induction (HT-29 [3]): 1.9

Compound: C=CC(C)(C)c1c(O)cc(O)c2c(=O)c(OC)c(-c3ccc(OC)cc3)oc12
- Activity (HT-29 [1]): 34.5
- Activity (HT-29 [2]): 20.1
- Caspase induction (HT-29 [3]): 8.1

Compound: C=CC(C)(C)c1c(O)cc(O)c2c(=O)c(OC)c(-c3ccccc3)oc12
- Activity (HT-29 [1]): 79.3
- Activity (HT-29 [2]): 79.4
- Caspase induction (HT-29 [3]): 1.3

Compound: O=c1cc(-c2ccccc2)oc2cc(OCc3ccccc3)cc(O)c12
- Activity (HT-29 [1]): 96.6
- Activity (HT-29 [2]): 87.1

Compound: O=C1C[C@@H](c2ccc(O)cc2)Oc2cc(O)cc(O)c21 [NARINGENIN]
- Activity (HT-29 [1]): 102.2
- Activity (HT-29 [2]): 94.8

Compound: COc1c(-c2ccccc2)oc2c(O)c(O)c(CC=C(C)C)c(O)c2c1=O
- Activity (HT-29 [1]): 59.8
- Activity (HT-29 [2]): 71.8
- Caspase induction (HT-29 [3]): 3.5

Compound: COc1ccc(-c2cc(=O)c3c(OC)c(OC)c(OC)cc3o2)cc1O
- Activity (HT-29 [1]): 95.4
- Activity (HT-29 [2]): 102.1

Compound: C=CC(C)(C)c1c(O)cc(O)c2c(=O)c(O)c(-c3ccc(OC)cc3)oc12
- Activity (HT-29 [1]): 56.4
- Activity (HT-29 [2]): 42.1

Compound: CC(C)=CCc1c(O)cc(O)c2c(=O)cc(-c3ccccc3)oc12
- Activity (HT-29 [1]): 86.3
- Activity (HT-29 [2]): 75.5
- Caspase induction (HT-29 [3]): 0.9

Compound: COc1cc(OC)c(-c2oc3cc(O)cc(O)c3c(=O)c2OC)cc1OC
- Activity (HT-29 [1]): 90
- Activity (HT-29 [2]): 92.5

Compound: COc1cc(-c2oc3cc(O)cc(O)c3c(=O)c2OC)cc(OC)c1OC
- Activity (HT-29 [1]): 101.9
- Activity (HT-29 [2]): 101.8

Compound: O=c1cc(-c2ccccc2)oc2c(Cc3ccccc3)c(O)cc(O)c12
- Activity (HT-29 [1]): 103.2
- Activity (HT-29 [2]): 97.4

Compound: CC(C)=CCC/C(C)=C/Cc1c(O)cc(O)c2c(=O)cc(-c3ccccc3)oc12
- Activity (HT-29 [1]): 18
- Activity (HT-29 [2]): 7.6
- Caspase induction (HT-29 [3]): 9

Compound: C=CC(C)(CCC=C(C)C)c1c(O)cc(O)c2c(=O)cc(-c3ccccc3)oc12 (configuration not stated)
- Activity (HT-29 [1]): 28.4
- Activity (HT-29 [2]): 28.1
- Caspase induction (HT-29 [3]): 8.9

Compound: O=c1cc(-c2ccccc2)oc2cc(O)c(Cc3ccccc3)c(O)c12
- Activity (HT-29 [1]): 65.3
- Activity (HT-29 [2]): 57.6

Compound: COc1cc2oc(-c3ccccc3)cc(=O)c2c(O)c1C
- Activity (HT-29 [1]): 92.2
- Activity (HT-29 [2]): 83.8

Compound: O=c1c(O)c(-c2ccc(O)cc2)oc2cc(O)cc(O)c12 [KAEMPFEROL]
- Activity (HT-29 [1]): 92
- Activity (HT-29 [2]): 89.6
- Caspase induction (HT-29 [3]): 1.8

Compound: C=CC(C)(C)c1c(O)cc(O)c2c(=O)cc(-c3ccccc3)oc12
- Activity (HT-29 [1]): 76.7
- Activity (HT-29 [2]): 57.7
- Caspase induction (HT-29 [3]): 1.1

Compound: CC(C)=CCC/C(C)=C/CC/C(C)=C/COc1cc(O)c2c(=O)cc(-c3ccccc3)oc2c1
- Activity (HT-29 [1]): 87.8
- Activity (HT-29 [2]): 83.3

Compound: COc1ccc(-c2oc3cc(O)cc(O)c3c(=O)c2OC)cc1 [ERMANIN]
- Activity (HT-29 [1]): 92
- Activity (HT-29 [2]): 77.1
- Caspase induction (HT-29 [3]): 1.2

Compound: C=CC(C)(C)c1c(O)cc(O)c2c(=O)c(O)c(-c3ccccc3)oc12
- Activity (HT-29 [1]): 76.7
- Activity (HT-29 [2]): 63
- Caspase induction (HT-29 [3]): 1.1

Compound: CC(C)=CCc1c(O)cc(O)c2c(=O)cc(-c3ccc(O)cc3)oc12
- Activity (HT-29 [1]): 76.9
- Activity (HT-29 [2]): 56.2

Compound: C=CC(C)(C)c1c(O)cc2oc(-c3ccccc3)cc(=O)c2c1O
- Activity (HT-29 [1]): 90.4
- Activity (HT-29 [2]): 79.1

Compound: CC(C)=CCC/C(C)=C/Cc1c(O)cc2oc(-c3ccccc3)cc(=O)c2c1O
- Activity (HT-29 [1]): 58.2
- Activity (HT-29 [2]): 53.9
- Caspase induction (HT-29 [3]): 1.9

Compound: CC(C)=CCc1c(O)cc(O)c2c(=O)c(O)c(-c3ccc(O)cc3)oc12
- Activity (HT-29 [1]): 78.8
- Activity (HT-29 [2]): 71.1
- Caspase induction (HT-29 [3]): 2.7

Compound: COc1cc(O)cc2oc(-c3ccccc3)cc(=O)c12
- Activity (HT-29 [1]): 104.7
- Activity (HT-29 [2]): 107.6

Compound: COc1ccc(-c2oc3cc(O)cc(O)c3c(=O)c2OC)c(OC)c1OC
- Activity (HT-29 [1]): 89.7
- Activity (HT-29 [2]): 91.5

Compound: COc1cc(-c2cc(=O)c3c(OC)c(OC)c(OC)cc3o2)cc(OC)c1OC
- Activity (HT-29 [1]): 94.2
- Activity (HT-29 [2]): 100.7

Compound: C=CC(C)(CC/C=C(\C)CCC=C(C)C)c1c(O)cc(O)c2c(=O)cc(-c3ccccc3)oc12 (configuration not stated)
- Activity (HT-29 [1]): 43.3
- Activity (HT-29 [2]): 24.5
- Caspase induction (HT-29 [3]): 6.9

Compound: COc1ccc(-c2oc3cc(O)cc(O)c3c(=O)c2O)cc1 [KAEMPFERIDE]
- Activity (HT-29 [1]): 99.77
- Activity (HT-29 [2]): 84.7
- Caspase induction (HT-29 [3]): 1

Compound: COc1ccc(-c2oc3cc(O)cc(O)c3c(=O)c2OC)cc1OC
- Activity (HT-29 [1]): 87.9
- Activity (HT-29 [2]): 74.2
- Caspase induction (HT-29 [3]): 1.1

Compound: Cc1c(O)cc2oc(-c3ccccc3)cc(=O)c2c1O
- Activity (HT-29 [1]): 104
- Activity (HT-29 [2]): 101
